Laboratory results taken from ChEMBL document CHEMBL5356938, “Enhancing allosteric inhibition of dihydrodipicolinate synthase through the design and synthesis of novel dimeric compounds” (RSC Med Chem, 2023).
pIC50: −log10 of the molar value.

Experiments:
[1] = Inhibition of Escherichia coli DHDPS using ASA as substrate assessed as NADPH oxidation to NADP+ preincubated with compound for 12 mins in the presence of NADPH followed by substrate addition by UV/Vis spectrophotometric analysis
In short: (§1)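 Coupled DHDPS–DHDPR assay with final 250 mM HEPES pH 8.0, 0.2 mM NADPH, 1 mM pyruvate, 0.125 mM ASA, 0.0009 mM E. coli DHDPR, 0.00008 mM DHDPS, 0.05% Tween 20 and varied inhibitor. Enzymes, pyruvate, buffer and NADPH were held at 30 °C for 12 min, then ASA was added. NADPH oxidation was followed at 340 nm and 30 °C. Initial rates came from the linear A340 slope, run in triplicate, and were used for IC50.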

[2] = biological target: T1, 4-hydroxy-tetrahydrodipicolinate synthase 1, chloroplastic (Arabidopsis thaliana, UniProt Q9LZX6); assay: Inhibition of Arabidopsis thaliana DHDPS1; in short: as §1
T1 sequence (Q9LZX6 whole entry): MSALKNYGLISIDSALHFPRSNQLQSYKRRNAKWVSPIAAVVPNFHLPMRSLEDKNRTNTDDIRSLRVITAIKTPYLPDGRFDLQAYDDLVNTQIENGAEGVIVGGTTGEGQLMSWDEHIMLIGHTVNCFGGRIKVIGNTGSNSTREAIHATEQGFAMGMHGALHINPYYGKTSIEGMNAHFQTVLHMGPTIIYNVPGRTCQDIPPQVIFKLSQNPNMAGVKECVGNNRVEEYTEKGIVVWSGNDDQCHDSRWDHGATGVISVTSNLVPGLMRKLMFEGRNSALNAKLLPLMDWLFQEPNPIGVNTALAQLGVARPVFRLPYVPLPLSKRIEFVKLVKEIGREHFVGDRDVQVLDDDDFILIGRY

[3] = biological target: T2, 4-hydroxy-tetrahydrodipicolinate synthase 2, chloroplastic (Arabidopsis thaliana, UniProt Q9FVC8); assay: Inhibition of Arabidopsis thaliana DHDPS2; in short: as §1
T2 sequence (Q9FVC8 whole entry): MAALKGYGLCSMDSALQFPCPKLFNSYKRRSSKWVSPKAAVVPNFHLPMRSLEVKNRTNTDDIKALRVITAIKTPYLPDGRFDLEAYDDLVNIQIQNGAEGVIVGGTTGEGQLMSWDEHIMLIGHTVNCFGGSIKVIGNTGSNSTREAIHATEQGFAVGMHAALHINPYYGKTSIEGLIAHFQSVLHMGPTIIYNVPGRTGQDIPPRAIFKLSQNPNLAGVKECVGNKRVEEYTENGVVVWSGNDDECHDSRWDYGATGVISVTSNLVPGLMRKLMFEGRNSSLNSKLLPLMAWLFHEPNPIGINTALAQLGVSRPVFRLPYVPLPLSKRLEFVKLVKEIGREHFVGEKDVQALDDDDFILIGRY

Row | SMILES | pIC50 [1] | pIC50 [2] | pIC50 [3]
1 | CCOC(=O)C(Br)CCC(Br)C(=O)OCC (stereo unspecified) | 4.11 |  | 
2 | COc1ccc(/C=C2\SC(=O)N([C@H](CC[C@@H](C(=O)O)N3C(=O)S/C(=C\c4ccc(OC)cc4)C3=O)C(=O)O)C2=O)cc1 | 4.38 |  | 
3 | COc1ccc(/C=C2\SC(=O)N(C(CCCC(C(=O)O)N3C(=O)S/C(=C\c4ccc(OC)cc4)C3=O)C(=O)O)C2=O)cc1 (stereo unspecified) | 4.39 |  | 
4 | COc1ccc(/C=C2\SC(=O)N(CC(=O)O)C2=O)cc1 | 4.33 | 4.18 | 4.18

These reach a higher pIC50 [1]. Values come first.

Row | pIC50 [1] | pIC50 [2] | pIC50 [3] | SMILES
5 | 4.71 |  |  | COc1ccc(/C=C2\SC(=O)N([C@@H](CC[C@@H](C(=O)O)N3C(=O)S/C(=C\c4ccc(OC)cc4)C3=O)C(=O)O)C2=O)cc1 (racemic)
6 | 5.00 | 4.45 | 4.47 | COc1ccc(/C=C2\SC(=O)N([C@H](C[C@@H](C(=O)O)N3C(=O)S/C(=C\c4ccc(OC)cc4)C3=O)C(=O)O)C2=O)cc1
7 | 4.52 |  |  | COc1ccc(/C=C2\SC(=O)N([C@H](C[C@H](C(=O)O)N3C(=O)S/C(=C\c4ccc(OC)cc4)C3=O)C(=O)O)C2=O)cc1 (racemic)
